The target in data set [1] is T1, ATP-dependent translocase ABCB1 (Homo sapiens, UniProt P08183). In words: Inhibition of human P-gp.
Data set [2] in a line: Retention time of the compound by HPLC analysis. In kind it is physicochemical. In a few lines:
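Reverse-phase C18 HPLC, isocratic acetonitrile/water 60:40, 1.0 mL/min, UV 254 nm; purity from major-peak area.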

Data set [3] addresses T1, ATP-dependent translocase ABCB1. In words: Inhibition of human wild type P-gp expressed in BacMam virus infected human HeLa cells assessed as calcein-AM accumulation at 10 uM after 10 mins by flow cytometry. In kind it is cell-based. An outline of the steps: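 HeLa cells transduced with BacMam WT-P-gp (10–15 particles/cell); 10 mM butyric acid added after 3–4 h, grown overnight at 37 °C. Trypsinized cells exposed to compound, then 0.5 μM calcein-AM for 10 min at 37 °C in the dark. […] Two independent experiments in triplicate, ± SD.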

A short description of data set [4]: Retardation factor of the compound using EtOAc-n-hexane at ratio of 3:2 by thin layer chromatography. In kind it is physicochemical.

T1 sequence (P08183 whole entry): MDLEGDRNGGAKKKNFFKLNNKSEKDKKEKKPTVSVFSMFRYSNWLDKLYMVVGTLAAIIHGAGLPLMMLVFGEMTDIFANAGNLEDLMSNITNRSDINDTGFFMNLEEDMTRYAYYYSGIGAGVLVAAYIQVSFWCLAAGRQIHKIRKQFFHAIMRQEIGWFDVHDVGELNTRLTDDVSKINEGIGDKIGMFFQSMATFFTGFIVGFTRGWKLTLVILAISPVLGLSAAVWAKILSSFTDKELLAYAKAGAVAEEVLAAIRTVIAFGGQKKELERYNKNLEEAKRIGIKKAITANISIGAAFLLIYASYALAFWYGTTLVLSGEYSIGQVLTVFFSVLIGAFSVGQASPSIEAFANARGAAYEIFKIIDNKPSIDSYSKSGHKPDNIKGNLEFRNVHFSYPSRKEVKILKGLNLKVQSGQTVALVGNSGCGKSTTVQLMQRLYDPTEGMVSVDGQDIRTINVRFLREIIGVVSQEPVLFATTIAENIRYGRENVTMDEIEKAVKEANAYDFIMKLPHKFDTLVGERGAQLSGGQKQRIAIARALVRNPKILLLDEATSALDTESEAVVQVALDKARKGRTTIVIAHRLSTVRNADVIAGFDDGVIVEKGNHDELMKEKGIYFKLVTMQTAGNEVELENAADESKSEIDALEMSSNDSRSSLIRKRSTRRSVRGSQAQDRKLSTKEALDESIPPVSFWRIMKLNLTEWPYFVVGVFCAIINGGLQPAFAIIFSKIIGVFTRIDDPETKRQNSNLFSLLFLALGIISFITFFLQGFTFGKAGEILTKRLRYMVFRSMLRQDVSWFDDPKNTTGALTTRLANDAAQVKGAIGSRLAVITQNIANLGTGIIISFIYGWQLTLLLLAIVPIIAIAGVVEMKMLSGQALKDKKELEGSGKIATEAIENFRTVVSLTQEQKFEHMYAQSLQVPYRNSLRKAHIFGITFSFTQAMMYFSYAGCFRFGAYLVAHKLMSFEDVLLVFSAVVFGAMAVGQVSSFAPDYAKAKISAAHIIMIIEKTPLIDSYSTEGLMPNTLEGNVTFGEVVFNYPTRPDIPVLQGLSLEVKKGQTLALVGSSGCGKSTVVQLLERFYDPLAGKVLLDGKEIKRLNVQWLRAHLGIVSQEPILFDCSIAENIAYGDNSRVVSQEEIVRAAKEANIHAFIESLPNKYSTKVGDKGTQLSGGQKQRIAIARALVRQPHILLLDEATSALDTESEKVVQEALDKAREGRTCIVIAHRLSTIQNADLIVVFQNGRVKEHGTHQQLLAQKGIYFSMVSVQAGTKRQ

With `CCOC(=O)c1csc([C@@H](NC(=O)c2csc([C@@H](NC(=O)c3csc([C@@H](NC(=O)OC(C)(C)C)C(C)C)n3)C(C)C)n2)C(C)C)n1`, the 50% inhibitory concentration (IC50) in data set [1] was determined as 1500 nM.

`COc1cc(C(=O)N[C@H](c2nc(C(=O)NC3Cc4ccccc4C3)cs2)C(C)C)cc(OC)c1OC`: the Retention_time in data set [2] worked out at 4.1 min. For the same compound, the “inhibition (INH)” value in data set [3] is 47%. The Rf in data set [4] is listed as 0.5.

In the case of `COc1cc(C(=O)N[C@H](c2nc(C(=O)NCCc3ccccn3)cs2)C(C)C)cc(OC)c1OC`, the Retention_time in data set [2] turned out to be 2.2 min. The “inhibition (INH)” value in data set [3] is reported as 5%. The Rf in data set [4] worked out at 0.2.

In turn, `COc1cc(C(=O)N[C@H](c2nc(C(=O)NCc3ccc(-c4ccccc4)cc3)cs2)C(C)C)cc(OC)c1OC` returned a Retention_time in data set [2] of 6.3 min. Moreover, the “inhibition (INH)” value in data set [3] is 23%. Further, in data set [4], the Rf was determined as 0.5.

The IC50 is the point on the concentration scale where inhibition reaches its midpoint. Higher therefore signals a need for much substance.

The values above are taken from ChEMBL document CHEMBL3259707, “Design and synthesis of human ABCB1 (P-glycoprotein) inhibitors by peptide coupling of diverse chemical scaffolds on carboxyl and amino termini of (S)-valine-derived thiazole amino acid” (J Med Chem, 2014).
